Measurements from ChEMBL document CHEMBL4330057, “Second generation of diazachrysenes: Protection of Ebola virus infected mice and mechanism of action” (Eur J Med Chem, 2019).
Calls of active or inactive are those of the source. The rule behind the calls is not given here.

Legend:
[1] = Cytotoxicity against HFF after 2 hrs by high content imaging analysis; format: cell-based; details: human, HFF cells
Ebolavirus [2] = assay: Antiviral activity against Ebolavirus H. sapiens-wt/1995/Kikwit-9510621 infected in human HeLa cells assessed as inhibition of viral infection at 2 uM treated for 2 hrs after viral infection and measured after 24 hrs by EboV GP immunostaining based high content imaging analysis; format: functional, organism-based
[3] = Toxicity in 6 hrs post fertilized zebrafish embryo assessed as teratogenic effect by measuring malformation of eyes up to 50 uM up to 120 hrs post fertilization by inverted microscopic method; design: species or system Danio rerio; details: in vivo
HeLa [4] = assay: Induction of lysosomotropism in human HeLa cells infected with Ebolavirus assessed as increase in fluorescence intensity of acid compartments at 2 uM for 1 hr by Lysosensor DND189 staining based assay; format: functional, cell-based
Method in brief: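 HeLa cells were pretreated 1 h with compound (Bafilomycin A1 at 0.01 μM as acidification control), then stained with LysoSensor DND 189 for 10 min and washed. Live imaging at Ex/Em 443/505 nm. Fluorescence intensity per area was quantified by image analysis. Eight wells per point, about 3000 cells/well, mean ± SD, three independent experiments.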

HeLa [5] = assay: Induction of lysosomotropism in human HeLa cells infected with Ebolavirus assessed as dense clustering in perinuclear region at 2 uM for 2 hrs by acridine orange staining based assay; format: functional, cell-based
Method in brief: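 HeLa cells pretreated 2 h, then acridine orange for 30 min, washed and imaged. Total intensity and average area of acridine orange fluorescence quantified by high-content imaging. Mean ± SD of 8 wells, about 3000 cells each, three independent experiments.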

[6] = Binding affinity to AGP (unknown origin) at compound to protein molar ratio of 1:20 after 10 mins by fluorescence spectral analysis; format: ADME; details: human, isolated protein
Method in brief: (§1)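 Protein fluorescence spectra recorded while compound was added in increasing amounts. Stern-Volmer binding constant (KSV) derived from the fluorescence change.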

[7] = Toxicity in 6 hrs post fertilized zebrafish embryo assessed as teratogenic effect by measuring yolk absorption up to 50 uM up to 120 hrs post fertilization by inverted microscopic method; design: species or system Danio rerio; details: in vivo
HeLa [8] = assay: Inhibition of lysosome fusion with autophagosome in human HeLa cells harboring GFP-LC3 assessed as increase in GFP-LC3-2 clustering at 2 uM after 4 hrs; format: functional, cell-based
Method in brief: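 HeLa cells stably expressing GFP-LC3 were treated with compound for 4 h, then imaged. Total GFP clusters per cell were counted. Eight-well replicates, about 500 cells/well, mean ± SD, three independent experiments.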

[9] = Toxicity in 6 hrs post fertilized zebrafish embryo assessed as teratogenic effect by measuring pericardial edema up to 50 uM up to 120 hrs post fertilization by inverted microscopic method; design: species or system Danio rerio; details: in vivo
HeLa [10] = assay: Induction of lysosomotropism in human HeLa cells infected with Ebolavirus assessed as expansion of acid compartments at 2 uM for 2 hrs by acridine orange staining based assay; format: functional, cell-based
Method in brief: (§2)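 HeLa cells were pretreated with compound for 2 h, then given acridine orange for 30 min and washed. Red AO fluorescence in acidic compartments was imaged, and total intensity and average area were scored by high-content imaging. Eight wells per point, about 3000 cells/well, mean ± SD, representative of three independent experiments.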

Albumin = Albumin (Homo sapiens, UniProt P02768); assay: Binding affinity to human serum albumin at compound to protein molar ratio of 1:20 after 10 mins by fluorescence spectral analysis; format: ADME; details: isolated protein; method in brief: as §1
Albumin, sequence (P02768 whole entry): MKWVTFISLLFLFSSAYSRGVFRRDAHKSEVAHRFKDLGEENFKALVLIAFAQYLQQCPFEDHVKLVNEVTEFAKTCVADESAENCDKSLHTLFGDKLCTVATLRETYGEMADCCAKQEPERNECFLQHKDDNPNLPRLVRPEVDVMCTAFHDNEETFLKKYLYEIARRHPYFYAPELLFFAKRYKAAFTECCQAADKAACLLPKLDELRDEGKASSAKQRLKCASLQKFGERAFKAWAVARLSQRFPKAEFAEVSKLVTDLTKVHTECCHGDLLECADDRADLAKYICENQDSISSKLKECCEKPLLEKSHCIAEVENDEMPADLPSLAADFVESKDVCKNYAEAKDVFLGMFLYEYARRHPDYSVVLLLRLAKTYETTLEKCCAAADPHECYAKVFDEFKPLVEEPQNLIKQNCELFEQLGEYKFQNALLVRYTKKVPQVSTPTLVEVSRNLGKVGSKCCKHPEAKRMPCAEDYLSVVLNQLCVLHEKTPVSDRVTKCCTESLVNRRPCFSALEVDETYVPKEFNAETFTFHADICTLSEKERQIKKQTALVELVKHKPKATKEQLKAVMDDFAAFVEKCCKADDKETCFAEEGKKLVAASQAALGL

HeLa [11] = assay: Induction of lysosomotropism in human HeLa cells infected with Ebolavirus assessed as increase in red fluorescence at 2 uM for 2 hrs by acridine orange staining based assay; format: functional, cell-based; method in brief: as §2
[12] = Selectivity index, ratio of CC50 for HFF to EC50 for Ebolavirus H. sapiens-wt/1995/Kikwit-9510621 infected in human HeLa cells; format: toxicity, cell-based; details: read-out: Ratio CC50/EC50
Ebolavirus [13] = assay: Antiviral activity against Ebolavirus H. sapiens-wt/1995/Kikwit-9510621 infected in human HeLa cells assessed as inhibition of viral infection at 2 uM treated simultaneously with viral infection and measured after 24 hrs by EboV GP immunostaining based high content imaging analysis; format: functional, organism-based
[14] = Toxicity in 6 hrs post fertilized zebrafish embryo assessed as tail detachment up to 50 uM up to 120 hrs post fertilization by inverted microscopic method; design: species or system Danio rerio; details: in vivo
Ebolavirus [15] = assay: Antiviral activity against Ebolavirus H. sapiens-wt/1995/Kikwit-9510621 infected in human HeLa cells assessed as inhibition of viral infection at 2 uM pretreated for 2 hrs followed by viral infection and measured after 24 hrs by EboV GP immunostaining based high content imaging analysis; format: functional, organism-based
[16] = Toxicity in 6 hrs post fertilized zebrafish embryo assessed as lethal effect on somite formation up to 50 uM up to 120 hrs post fertilization by inverted microscopic method; design: species or system Danio rerio; details: in vivo
[17] = Selectivity index, ratio of CC50 for human HeLa cells to EC50 for Ebolavirus H. sapiens-wt/1995/Kikwit-9510621 infected in human HeLa cells; format: toxicity, cell-based; details: read-out: Ratio CC50/EC50
Ebolavirus [18] = assay: Antiviral activity against Ebolavirus H. sapiens-wt/1995/Kikwit-9510621 infected in human HeLa cells assessed as inhibition of viral infection pretreated for 2 hrs followed by viral infection and measured after 48 hrs by EboV GP immunostaining based high content imaging analysis; format: functional, organism-based; details: Orthoebolavirus, H. sapiens-wt/1995/Kikwit-9510621, HeLa; for EC50: read-out: EC50
[19] = Toxicity in 6 hrs post fertilized zebrafish embryo assessed as teratogenic effect by measuring malformation of notochord up to 50 uM up to 120 hrs post fertilization by inverted microscopic method; format: tissue-based, Danio rerio; details: in vivo
[20] = Toxicity in 6 hrs post fertilized zebrafish embryo assessed as teratogenic effect by measuring malformation of sacculi/otoliths up to 50 uM up to 120 hrs post fertilization by inverted microscopic method; design: species or system Danio rerio; details: in vivo
[21] = Toxicity in 6 hrs post fertilized zebrafish embryo assessed as lethal effect on heart beat up to 50 uM up to 120 hrs post fertilization by inverted microscopic method; format: tissue-based, Danio rerio; details: in vivo
[22] = Toxicity in 6 hrs post fertilized zebrafish embryo assessed as teratogenic effect by measuring effect on heart beat frequency up to 50 uM up to 120 hrs post fertilization by inverted microscopic method; design: species or system Danio rerio; details: in vivo
[23] = Toxicity in 6 hrs post fertilized zebrafish embryo assessed as teratogenic effect by measuring yolk edema up to 50 uM up to 120 hrs post fertilization by inverted microscopic method; design: species or system Danio rerio; details: in vivo
HeLa [24] = assay: Induction of lysosomotropism in human HeLa cells infected with Ebolavirus assessed as clustering of late endosomes/lysosomes in cytoplasm at 2 uM for 1 hr by Lysosensor DND189 staining based assay; format: functional, cell-based
Method in brief: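 HeLa cells treated 1 h (2 μM; bafilomycin A1 0.01 μM as control), then LysoSensor DND 189 for 10 min. Washed and imaged live at 443/505 nm (dye) and 405/450 nm (compound). Fluorescence intensity/area quantified. Mean ± SD of 8 wells, about 3000 cells each, three independent experiments.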

Ebolavirus [25] = assay: Antiviral activity against Ebolavirus H. sapiens-wt/1995/Kikwit-9510621 infected in HFF assessed as inhibition of viral infection pretreated for 2 hrs followed by viral infection and measured after 48 hrs by EboV GP immunostaining based high content imaging analysis; format: functional, organism-based; details: Orthoebolavirus
[26] = Toxicity in 6 hrs post fertilized zebrafish embryo assessed as teratogenic effect by measuring effect on blood circulation up to 50 uM up to 120 hrs post fertilization by inverted microscopic method; design: species or system Danio rerio; details: in vivo

Compound | CC50 at 2 h [1] [nM] | Activity (Ebolavirus [2]) | Activity [3] | Activity (HeLa [4]) | Activity (HeLa [5]) | KSV [6] [×10⁴ /M] | Activity [7] | inhibition (HeLa [8]) | Activity [9] | Activity (HeLa [10]) | KSV (Albumin) | Activity (HeLa [11]) | selectivity ratio [12] | Activity (Ebolavirus [13]) | Activity [14] | Activity (Ebolavirus [15]) | Activity [16] | selectivity ratio [17] | EC90 (Ebolavirus [18]) [nM] | EC50 (Ebolavirus [18]) [nM] | further results
Cl.Cl.Cl.Cl.c1cc(NCCN2CCOCC2)c2ccc3c(ccc4c(NCCN5CCOCC5)ccnc43)c2n1 | > 20000 | inactive | Non-Toxic | Active | Active | 8.12 | Non-Toxic | Active | Non-Toxic | Active | 1.13 ×10⁵ /M | inactive | > 36.5 | Active | Non-Toxic | Active | Non-Toxic | > 28.5 | < 5000 | 700 | Activity [19]: Non-Toxic; Activity [20]: Non-Toxic; Activity [21]: Non-Toxic; Activity [22]: Non-Toxic; Activity [23]: Non-Toxic; Activity (HeLa [24]): Active; EC50 (Ebolavirus [25]): 550 nM; EC90 (Ebolavirus [25]): 1360 nM; Activity [26]: Non-Toxic
Cl.Cl.Cl.Cl.c1cc(NCCCCN2CCOCC2)c2ccc3c(ccc4c(NCCN5CCOCC5)ccnc43)c2n1 | 2400 | inactive | Non-Toxic | Active | Active | 6.12 | Non-Toxic | Active | Non-Toxic | Active | 8.85 ×10⁴ /M | inactive | 11.2 | Active | Non-Toxic | Active | Non-Toxic | 30 | 850 | 260 | Activity [19]: Non-Toxic; Activity [20]: Non-Toxic; Activity [21]: Non-Toxic; Activity [22]: Non-Toxic; Activity [23]: Non-Toxic; Activity (HeLa [24]): Active; EC50 (Ebolavirus [25]): 210 nM; EC90 (Ebolavirus [25]): 780 nM; Activity [26]: Non-Toxic
